Experimental data from ChEMBL document CHEMBL1153963, “Phenanthrene-based tylophorine-1 (PBT-1) inhibits lung cancer cell growth through the Akt and NF-kappaB pathways” (J Med Chem, 2009).
Activity calls are given as the source filed them. The calls are words filed in the database; no cut-off is given here.

Key:
[1] = tested on: CL1-0; assay: Induction of cyclin B1 protein accumulation in human CL1-0 cells at 0.5 ug/mL after 24 hrs by Western blot; assay type: functional, cell-based
In short: (§1)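 CL1-0 cells exposed to rising concentrations for 24 h, or to 0.5 µg/mL over a time course; 50 µg lysate resolved by 10% SDS-PAGE, blotted, probed with cyclin/CDK-inhibitor antibodies in TBS-Tween/5% milk, HRP secondary, chemiluminescent film detection.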

[2] = tested on: CL1-0; assay: Induction of cyclin D1 protein accumulation in human CL1-0 cells at 0.5 ug/mL after 24 hrs by Western blot; assay type: functional, cell-based; in short: as §1
[3] = Cell cycle arrest in human CL1-0 cells assessed as accumulation at S phase after 24 hrs by flow cytometry; assay type: functional, cell-based
In short: (§2)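 CL1-0 cells seeded at 2×10^5 per 60 mm dish, incubated 24 h, then exposed to various drug concentrations for 2, 6, 12, 16 or 24 h. Harvested cells fixed in cold 70% ethanol at 4 °C for 16 h, treated with RNase A (20 µg/mL, 37 °C, 30 min), stained with propidium iodide (50 µg/mL, 4 °C, 30 min), analysed at once by flow cytometry for phase distribution.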

[4] = Cell cycle arrest in human CL1-0 cells assessed as accumulation at G2/M phase after 6 hrs by flow cytometry; assay type: functional, cell-based; in short: as §2
[5] = tested on: A549; assay: Decrease in […] binding affinity to NF-kappaB response element on COX2 promoter in human A549 cells at >0.25 ug/mL by chromatin immunoprecipitation assay; assay type: functional, cell-based
In short: (§3)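 A549 cells, untreated or treated with drug plus TNF-α for 4 h, cross-linked with 1% formaldehyde (quenched with 0.125 M glycine), lysed, sonicated 12 W for 45 s, immunoprecipitated overnight at 4 °C with anti-RelA, anti-p50 or anti-RelB, collected on protein A/G beads. Cross-links reversed at 65 °C overnight; COX-2 promoter (nt -359 to +106) PCR-amplified 35 cycles, 2% agarose gel, input chromatin as control.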

[6] = Cell cycle arrest in human CL1-0 cells assessed as accumulation at G0/G1 phase after 12 hrs by flow cytometry; assay type: functional, cell-based; in short: as §2
[7] = Cell cycle arrest in human CL1-0 cells assessed as accumulation at G0/G1 phase after 2 hrs by flow cytometry; assay type: functional, cell-based; in short: as §2
[8] = Cell cycle arrest in human CL1-0 cells assessed as accumulation at G0/G1 phase after 24 hrs by flow cytometry; assay type: functional, cell-based; in short: as §2
[9] = tested on: CL1-0; assay: Effect on cyclin E protein expression in human CL1-0 cells at 0.5 ug/mL after 24 hrs by Western blot; assay type: functional, cell-based; in short: as §1
[10] = tested on: CL1-0; assay: Increase in IkappaB protein level in human CL1-0 cells by Western blot; assay type: functional, cell-based
In short: (§4)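 Western blot of CL1-0 cells after 24 h at increasing concentrations; probed for p-Akt, Akt and IκB; 50 µg lysate on 10% SDS-PAGE, HRP secondary, chemiluminescence on film.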

[11] = tested on: A549; assay: Decrease in RelA binding affinity to NF-kappaB response element on COX2 promoter in human A549 cells by chromatin immunoprecipitation assay; assay type: functional, cell-based; in short: as §3
[12] = molecular target: T1, Inhibitor of nuclear factor kappa-B kinase subunit beta (Homo sapiens) (UniProt O14920); assay: Effect on IKK-beta activity in TNF-alpha-stimulated human CL1-0 cells by Western blot; assay type: cell-based
T1 sequence (whole entry): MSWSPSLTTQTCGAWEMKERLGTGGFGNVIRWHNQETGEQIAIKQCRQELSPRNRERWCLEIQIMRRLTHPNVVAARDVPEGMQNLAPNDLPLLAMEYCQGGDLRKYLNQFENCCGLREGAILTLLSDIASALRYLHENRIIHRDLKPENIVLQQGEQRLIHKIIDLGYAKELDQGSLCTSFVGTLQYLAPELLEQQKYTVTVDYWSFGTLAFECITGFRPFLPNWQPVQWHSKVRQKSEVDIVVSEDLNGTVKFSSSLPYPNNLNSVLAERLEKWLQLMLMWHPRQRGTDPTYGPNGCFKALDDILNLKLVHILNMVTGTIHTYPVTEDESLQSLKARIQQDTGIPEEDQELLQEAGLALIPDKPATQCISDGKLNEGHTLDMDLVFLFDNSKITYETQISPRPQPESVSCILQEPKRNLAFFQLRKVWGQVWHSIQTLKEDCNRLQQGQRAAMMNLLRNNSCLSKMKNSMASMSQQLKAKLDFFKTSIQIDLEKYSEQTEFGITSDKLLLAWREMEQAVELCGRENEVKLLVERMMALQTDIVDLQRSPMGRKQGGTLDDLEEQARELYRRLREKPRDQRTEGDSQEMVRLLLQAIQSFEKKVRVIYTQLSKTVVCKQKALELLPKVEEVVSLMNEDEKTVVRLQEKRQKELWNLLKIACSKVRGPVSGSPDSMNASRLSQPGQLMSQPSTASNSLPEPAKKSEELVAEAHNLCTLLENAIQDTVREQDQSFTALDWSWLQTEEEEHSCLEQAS
In short: (§5)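 CL1-0 cells serum-starved overnight, pretreated with various drug concentrations, then stimulated with TNF-α for 4 h. Lysates (50 µg) resolved by 10% SDS-PAGE, blotted, probed with specific antibodies in TBS pH 7.5/0.05% Tween 20/5% milk, HRP secondaries, chemiluminescent film detection; a representative blot shown.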

[13] = Cell cycle arrest in human CL1-0 cells assessed as decrease in accumulation at G0/G1 phase by flow cytometry; assay type: functional, cell-based; details: TDE = time-dependent effect; in short: as §2
[14] = Cell cycle arrest in human CL1-0 cells assessed as accumulation at S phase after 2 hrs by flow cytometry; assay type: functional, cell-based; in short: as §2
[15] = tested on: CL1-0; assay: Decrease in RelA protein level in TNF-alpha-stimulated human CL1-0 cells by Western blot; assay type: functional, cell-based; in short: as §5
[16] = tested on: CL1-0; assay: Cytotoxicity against human CL1-0 cells assessed as disruption of cell morphology after 48 hrs; assay type: functional, cell-based
[17] = Cell cycle arrest in human CL1-0 cells assessed as accumulation at G2/M phase after 12 hrs by flow cytometry; assay type: functional, cell-based; in short: as §2
[18] = molecular target: RAC-alpha serine/threonine-protein kinase (Homo sapiens) (UniProt P31749); assay: Inhibition of AKT phosphorylation in human CL1-0 cells by Western blot; assay type: cell-based; in short: as §4
Chain of RAC-alpha serine/threonine-protein kinase (Homo sapiens) (P31749 whole entry): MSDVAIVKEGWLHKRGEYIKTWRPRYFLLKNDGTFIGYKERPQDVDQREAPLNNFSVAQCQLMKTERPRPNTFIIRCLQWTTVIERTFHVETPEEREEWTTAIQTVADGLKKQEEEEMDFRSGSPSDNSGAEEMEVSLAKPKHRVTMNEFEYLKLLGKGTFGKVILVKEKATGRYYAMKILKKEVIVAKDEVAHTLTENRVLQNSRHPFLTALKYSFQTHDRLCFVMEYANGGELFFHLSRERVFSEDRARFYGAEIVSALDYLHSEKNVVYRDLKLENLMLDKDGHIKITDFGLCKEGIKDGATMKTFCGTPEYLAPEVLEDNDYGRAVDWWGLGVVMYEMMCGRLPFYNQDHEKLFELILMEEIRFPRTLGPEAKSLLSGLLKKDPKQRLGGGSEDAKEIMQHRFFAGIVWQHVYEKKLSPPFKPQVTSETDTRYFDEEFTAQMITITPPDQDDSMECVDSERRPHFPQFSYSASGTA

[19] = tested on: CL1-0; assay: Suppression of colony formation of human CL1-0 cells assessed as reduction of cell colonies after 10 to 14 days; assay type: functional, cell-based
[20] = tested on: CL1-0; assay: Effect on p21 protein expression in human CL1-0 cells at 0.5 ug/mL after 24 hrs by Western blot; assay type: functional, cell-based; in short: as §1
[21] = tested on: CL1-0; assay: Growth inhibition of human CL1-0 cells at >0.25 ug/mL; assay type: functional, cell-based
[22] = molecular target: RAC-alpha serine/threonine-protein kinase (Homo sapiens) (UniProt P31749); assay: Inhibition of TNF-alpha-induced AKT activation in human CL1-0 cells by Western blot; assay type: cell-based
In short: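 CL1-0 (and A549) cells serum-starved overnight, pretreated at various concentrations, then TNF-α stimulated for 4 h; extracts immunoblotted for p-Akt, Akt, IKKα, p-IKKα/β; representative blot shown.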

Q: Which Activity [1] does the source give for `COc1ccc2c(CN3CCC(CO)CC3)cc3cc4c(cc3c2c1)OCO4` here?
A: Active

Q: And the Activity [2]?
A: Active

Q: What about the Activity [3] of the same compound?
A: 43.8%

Q: What about the Activity [4] of the same compound?
A: 24.3%

Q: What about the Activity [5] of the same compound?
A: Active

Q: And the Activity [6]?
A: 41.7%

Q: And the Activity [7]?
A: 53.7%

Q: And the Activity [8]?
A: 16.6%

Q: And the Activity [9]?
A: inactive

Q: What about the Activity [10] of the same compound?
A: Dose-dependent effect

Q: And the Activity [11]?
A: Active

Q: And the Activity [12]?
A: inactive

Q: What about the Activity [13] of the same compound?
A: tde

Q: What about the Activity [14] of the same compound?
A: 15.1%

Q: What about the Activity [15] of the same compound?
A: Active

Q: And the Activity [16]?
A: Active

Q: And the Activity [17]?
A: 27%

Q: And the Activity [18]?
A: Dose-dependent effect

Q: And the Activity [19]?
A: Dose-dependent effect

Q: And the Activity [20]?
A: inactive

Q: What about the Activity [21] of the same compound?
A: Active

Q: What about the Activity [22] of the same compound?
A: Active
